B1: tRNA (parent)
chain: GUUCCGUUGGCGUAAUGGUAACGCGUCUCCCUCCUAAGGAGAAGACUGCGGGUUCGAGUCCCGUACGGAACG

This sample holds only a part of the variants without activity. Bounds are passed on as bounds.

Variants of B1 are the subject of this data set. The experiment in a line: yeast fitness relative to wild type (ratio to wild type); higher = fitter; tRNA-Arg(CCU), competitive growth, 37 C, YPD. The gist of the method:
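Start and end populations of a pooled competition were compared by 100-nucleotide paired-end sequencing of gene amplicons. The Saccharomyces cerevisiae strains carried tRNA-Arg(CCU) gene variants at the native genomic locus, synthesised with a 3% per-site mutation rate at 69 sites, and competed in YPD at 37°C for 24 hours in six parallel replicates. Darwinian fitness relative to wild type was based on the change in genotype frequencies. Genotypes required ≥ 100 starting reads, and estimates < 0.5 were set to 0.5.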
Consider C4U A15G C22U A69U, for which the yeast fitness is at most 0.5.
As for U2G G63C, the yeast fitness amounted to 0.694.
For the variant C11G A14U G17A C61G C62G, the yeast fitness is at most 0.5.
G6A A15G U26A C30G C46U: the yeast fitness came out at 0.661.
With G38C G50A U53G G68A the figure was 0.597; with G6C G17A C24A U32C, at most 0.5; with C49G A57U G63A G67A, at most 0.5.
As for C5G U8C G12A C46U G68A, the yeast fitness was at most 0.5.
Consider C11U A15U G41A, for which the yeast fitness is at most 0.5.
Regarding C5A U7C U19A G38C A42G C49G C55A A57C, the yeast fitness is at most 0.5.
On to C34U U35G G38A C62U A65C, for which the yeast fitness was at most 0.5.
Regarding G6A C31A U47C G67A, the yeast fitness is at most 0.5.
The result for C29G A36U C46G reads 0.755; that for A14U C29A C49A, at most 0.5.
With U16G C61G A65U the figure was at most 0.5; with A14G C29U A65G, 0.555.
Regarding C4U A15C, the yeast fitness amounted to 0.763.
For G10C C11U C49A A65C, the yeast fitness is at most 0.5.
For G52A A57G G58A A70U, the yeast fitness is at most 0.5.
In the case of C33G G51C, the yeast fitness is at most 0.5.
For the variant C29U A37U, the yeast fitness was 0.734.
The result for A14G U26G U54G A69U reads at most 0.5; that for C24U U26G A43G A70U, 0.597; that for U3C C11A U32G G39A C61A C62A, at most 0.5.
U8G U32C C33G: the yeast fitness was at most 0.5.
On to G23A G39C C49A, for which the yeast fitness was at most 0.5.
The result for G12C C30U U59A reads at most 0.5.
Take C49G C62U: the yeast fitness stood at 0.79.
The result for G9C C30A reads 0.664; that for U3C C27G C49A A70G, 0.593.
G9A G48A A69U: the yeast fitness came out at 1.07.
Take G18A A57C: the yeast fitness was 0.626.
Turning to U26A C30U A37U, the yeast fitness was at most 0.5.
Regarding U28A, the yeast fitness stood at 0.892.
Regarding C11U A45U A70C, the yeast fitness was 1.06.
Regarding U8C C24G G50A, the yeast fitness is at most 0.5.
With U16C A57U C66U, the yeast fitness was 0.531.
For the variant A37G G48A G50A U59G, the yeast fitness came to 0.66.
As for U28A G58C G68C, the yeast fitness was at most 0.5.
With U2A G12U C55U, the yeast fitness is at most 0.5.
As to G6C C24A C46G G52A, the yeast fitness is 0.695.
A14G C24U A45C G51U U59C: the yeast fitness was at most 0.5.
With U2C U13A U54C C66U, the yeast fitness is at most 0.5.
With A14G C31G A37U the figure was 0.533.
With G41A C60A, the yeast fitness came out at 0.667.
With A15G C46G the figure was 0.897.
As for C29G A65U, the yeast fitness came out at 0.579.
With C31U C49U C61G, the yeast fitness amounted to 0.638.
The result for U3A U13A reads 1.04; that for G9A U26G, 0.967; that for U3G A15U U35C, at most 0.5.
For the variant C22G C66U A69C, the yeast fitness is 0.564.
With A40U C61A, the yeast fitness was determined as 0.76.
Consider A14C C24G A45C U59C C61U, for which the yeast fitness was at most 0.5.
For A15C G39A, the yeast fitness was 0.664.
For C4U A21G C46A G67A, the yeast fitness was 0.63.
With C24U U26A the figure was 0.938; with U2G C22U C24G, 0.596; with C24G C33U C49G A57U C61G, at most 0.5.
A14C G25A C33G A36U A45G G52C A70C: the yeast fitness turned out to be 0.556.
Take U7A A45C C66U: the yeast fitness amounted to 0.535.
For the variant U2A A15U G17C G51A, the yeast fitness was at most 0.5.
As for C33U U53A G58C, the yeast fitness is at most 0.5.
With C4U C30A A70U the figure was 0.799.
With C24U C29U A36U A70C, the yeast fitness is at most 0.5.
Turning to C29A U35C A40U, the yeast fitness stood at 0.639.
Regarding C11U A15G G58C, the yeast fitness worked out at 0.725.
Consider U32C C34A, for which the yeast fitness was 0.729.
C11G C34G A37U: the yeast fitness was at most 0.5.
C4G C55U: the yeast fitness was found to be 0.748.
With G6A C11U U13C C27G A69C, the yeast fitness worked out at 0.541.
On to U3A U35C G63C, for which the yeast fitness is at most 0.5.
With C5G A14C U16A C30U G38C G41C C66U, the yeast fitness is at most 0.5.
Take C5U U26A C55G: the yeast fitness was at most 0.5.
As to U2C G18A C24A U28A U32C, the yeast fitness is at most 0.5.
Regarding G10C C31G A45U G68C, the yeast fitness is at most 0.5.
For G6C A37U U53C A69U, the yeast fitness was at most 0.5.
The result for C11A C24G C34U C49A reads at most 0.5; that for C46G G50A C62A, 0.603.
Consider G6A C34G C61G, for which the yeast fitness was 0.538.
As for U3C C4G U7C A21C G23C C55A U64A A65C, the yeast fitness is at most 0.5.
G25C A36G G48A C60A: the yeast fitness is at most 0.5.
Regarding G23A C55A C61A, the yeast fitness was determined as 0.568.
For U47C A70C, the yeast fitness stood at 1.07.
Regarding C4G A36U, the yeast fitness is 0.663.
In the case of U35A A37G, the yeast fitness was at most 0.5.
With U2A G9A U13A C24A A45C U64A the figure was 0.537; with U13C C29U G56C, at most 0.5.
Take C4G A14U C34U: the yeast fitness stood at 0.591.
Consider C49A G50A, for which the yeast fitness is 0.672.
With G58A G67C A69C the figure was 0.542; with C11U A43C C62U, 0.692.
For the variant C4U G18C C49U C61A, the yeast fitness was at most 0.5.
With G23A C30A A43U the figure was at most 0.5.
The result for C30A C49U A69U reads 0.682; that for U13C C22U G38C A70U, at most 0.5.
For G9C C60G G67A, the yeast fitness worked out at 0.572.
For U8C C60U, the yeast fitness turned out to be 0.832.
For A14C A15G G17C A45C, the yeast fitness was at most 0.5.
Turning to U3A G39A, the yeast fitness turned out to be 0.888.
With U35A C55A C66A the figure was at most 0.5.
With G6C A20U the figure was 0.812; with C11U A14G C27G C31U, 0.618; with C4U A15C C27A C31U A43G C60A, 0.526.
Consider C5G G18C G56C, for which the yeast fitness is at most 0.5.
Take G38C G58C U64A: the yeast fitness was found to be 0.621.
Regarding C11U A45U C49G A65U, the yeast fitness was at most 0.5.
For U2A G23A C29G G58C C60U C66G, the yeast fitness was at most 0.5.
C22U C31G G38A U47A C62U: the yeast fitness was at most 0.5.
Take U26C G39A: the yeast fitness was 0.698.
The result for U16C G17A C33U C49A C62G reads 0.57; that for A15G A20G C49A C62U, 0.567.
Turning to C22U C30A C31U, the yeast fitness is at most 0.5.
Take A37C G67A: the yeast fitness came out at 0.696.
For G18C C22U U26G C30G C55G C66A, the yeast fitness was at most 0.5.
C24G A37C C49U A69U: the yeast fitness stood at 0.545.
On to U3A G48A G67A, for which the yeast fitness was 0.541.
On to G44A U54C C61U A69C, for which the yeast fitness worked out at 0.627.
Turning to C30U C31U C34A A70C, the yeast fitness was at most 0.5.
With C22U C33U C34A G38C, the yeast fitness was at most 0.5.
With C11U A43G A57C, the yeast fitness is at most 0.5.
For the variant C5U C34U C49U U53C G67U, the yeast fitness is at most 0.5.
Turning to C30A U54C, the yeast fitness came to 0.811.
In the case of C5G C22A A69C, the yeast fitness was found to be 0.603.
With G44C A45C the figure was 0.97.
For A20C A21C G39A U53A, the yeast fitness was at most 0.5.
As to C5G G17A C22U C46U C66U A70C, the yeast fitness worked out at 0.62.
Regarding C22U A45U A69U, the yeast fitness is 0.804.
Regarding A15G G63C A65G, the yeast fitness was 0.543.
As for G10C U35A A37U A43G, the yeast fitness is at most 0.5.
For the variant C11U A65U C66A, the yeast fitness was at most 0.5.
The result for C4U G18C G68C reads 0.535; that for U32C C62U C66G, at most 0.5.
Consider G10C G50A U59A, for which the yeast fitness is at most 0.5.
Regarding A15C C22G U32C G41A, the yeast fitness was at most 0.5.
The result for G23A C30G C33G A36U C46G C55G C61U reads 0.567; that for C29U C30U C61A, at most 0.5.
With A20C C49A the figure was 0.575.
On to U16C C30U C62U, for which the yeast fitness came to 0.645.
With U2C C31G G58A the figure was at most 0.5; with C33U A70G, 0.6; with U26C C29A, 0.664.
For A20U C24G C55A, the yeast fitness is at most 0.5.
On to A15G U16A U19C C30U G52C, for which the yeast fitness is at most 0.5.
For G10A A21C G52C, the yeast fitness was at most 0.5.
As for U2C G6A A20U C30U A36U C62U, the yeast fitness is at most 0.5.
The result for U16C C46G reads 0.979; that for U16G C46A C66A, at most 0.5.
With C46A A57G C61U the figure was 0.704.
As to C55G A57U C62U C66U, the yeast fitness is at most 0.5.
Turning to G17C C27U A65G, the yeast fitness amounted to 0.598.
In the case of C11U A40G G67C A69U, the yeast fitness was 0.574.
As to U16A C22G U26C C34G A37C A40U A45G C62A, the yeast fitness is at most 0.5.
On to C22G U35A A57G C62A, for which the yeast fitness is 0.567.
With C31G U32G C55A C62G A65U the figure was 0.688; with C27U U35C A37C A40U A43U, at most 0.5; with A15C U19C C46A U59A, at most 0.5.
In the case of C4G C24U C62A C66U, the yeast fitness was at most 0.5.
Take G12C U19A A42C G50C G56C: the yeast fitness is at most 0.5.
Regarding C31U A37C U64A, the yeast fitness is at most 0.5.
For U7A C22G G38C C60U, the yeast fitness was at most 0.5.
For A15G C55U, the yeast fitness is 0.75.
Take C22U G52A: the yeast fitness came out at 0.675.
For the variant U8A G50A A69U, the yeast fitness came out at 0.589.
With U19G C49U A69C, the yeast fitness was at most 0.5.
The result for C4A U32C G67A reads 0.655.
As for U16C C55U, the yeast fitness amounted to 0.831.
